Assay outcomes (PubChem BioAssay)
GRK2 aptamer HTS: human GRK2 inhibition via aptamer displacement. bead flow cytometry, FAM-aptamer displacement from GRK2. inhibition of aptamer binding, % at 10 µM. 0.59% of 330,000 active;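 active means inhibition of aptamer binding above 40%, roughly 3 SD of noise, on plates passing a quality check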;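 further: median bead fluorescence of bound FAM aptamer so fluorescent compounds give negative values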
procasp3 activ: activates human procaspase-3 | P42574 | recombinant procaspase-3 D3A, Ac-DEVD-pNA absorbance 405 nm | activation, % at 8.5 µM | 0.11% of 330,000 active;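 active means activation above the mean of all tested compounds plus 3 SD, cut at about 21% in these data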
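Compound: 8.5 µM single point, 0.8% DMSO / Material: Autoprocessing-dead procaspase-3 D3A mutant enzyme / Timing: 1 h preincubation plus 2 h reaction at 25 °C / Medium: Zinc-free HEPES/NaCl buffer with 0.01% Triton X-100 at pH 7.4 / Technique: 405 nm absorbance of p-nitroaniline, reads at 0 and 120 min / Repeats: one well per compound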
T cell HTS: T cell immune modulation candidate; AID 2052; 0.068% of 330,000 active; response (vesicle binding), % at 7 µM; 2C CD8+ T cell-vesicle binding, flow cytometry; hits give low values;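 active means response, share of CD8 T cells binding vesicles, and their 90th percentile fluorescence all below set limits, cut at about 80% in these data, passing the limit was not always enough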;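 further: values below 100% mean blocked vesicle binding to the CD8+ T cells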
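Assay system – 2C mouse CD8+ T cells · Also added – QL9-loaded Drosophila micro-vesicles · Timing – Cell–vesicle co-incubation 1.5 h at 37 °C, staining 20 min on ice · Signal – flow cytometry of vesicle-bound cells · Measure – percent CD8+ FL2 mean versus row control · Controls – Peptide-free naked vesicles (low) and QL9 vesicles with 0.7% DMSO vehicle (high)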
proCasp7 act: counter-screen for procaspase-3 activators: activators of human procaspase-7; recombinant procaspase-7, Ac-DEVD-pNA absorbance 405 nm; D23A/D198A/D206A triple mutant, cannot self-cleave; scale: DMSO 0, 5 µM enzyme 100; activation, % at 8.5 µM; 0.093% of 330,000 active; AID 463210;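 active means percent activation above the screen-wide mean plus 3 SD, cut at about 25% in these data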
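Assay system – Uncleavable procaspase-7 mutant enzyme · Quantity – 2 µM procaspase-7 mutant as dispensed · Times – 1 h preincubation, 2 h reaction · Dosing – single nominal 8.5 µM compound dose, 0.8% DMSO final · Buffer or medium – Zinc-free 50 mM HEPES buffer, pH 7.4, with NaCl and Triton X-100 · Detection – Epi-absorbance of released pNA at 405 nm, two timepoints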
aDG glyco act: increases alpha dystroglycan glycosylation | Pro5-aDG cells, alpha-DG glycosylation AlphaScreen (IIH6); 0% Pro5, 100% B10-LARGE cell signal | activation, % at 10 µM | 0.22% of 360,000 active;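 active means activation of at least 8% versus controls, or a plate z-score of at least 8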;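 further: Pro5 are CHO cells carrying HIG-tagged alpha-DG that lacks glycosylation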
CaV13 ICDI inh: Disruptors of the CACNA1D IQ motif to Ca2+-dependent inactivation inhibitor domain association, primary screening, Förster resonance energy transfer in intact living …; HEK cells, CFP/YFP FRET ICDI-IQ, plate reader, 10 min; percent FRET-ratio fall versus neutral wells; inhibition, % at 12.3 µM; 0.098% of 340,000 active; AID 743397;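 active means mean replicate inhibition of at least 30% and at least 1% of replicates passing that level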
aDG conf: alpha-DG glycosylation activation, confirmation; Pro5-aDG cells, IIH6 AlphaLISA; scaled to LARGE-overexpressing B10 cells as 100%; shares compounds with aDG glyco act; 17% of 600 active; activation, % at 10 µM (by protocol);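 active means activation of at least 7% in one or more replicates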;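 further: cells exposed to compound for two days before detection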
A number is an active result; i = inactive; nt = no result given. An excerpt weighted towards active compounds, which were near 1.1% of everything screened.

SMILES	GRK2 aptamer HTS	procasp3 activ	T cell HTS	proCasp7 act	aDG glyco act	CaV13 ICDI inh	aDG conf
COc1ccc(C2CC(=O)C(c3ccccc3)=CN2Cc2ccccc2)cc1 (stereo not drawn)	nt	nt	nt	nt	nt	i	nt
Cc1ccc(NC(=O)CSc2nc3c(c(=O)[nH]2)CCC3)c(C)c1	i	i	i	i	7.4	i	i
Cc1ccc2nc3c(cc(C(=O)NCCc4ccccc4)c(=N)n3CCN3CCOCC3)c(=O)n2c1	i	i	i	i	i	nt	nt
Cc1cc(C)n(-c2nc(NCCC(C)C)c3c4c(sc3n2)COC(C)(C)C4)n1	nt	nt	nt	nt	4.8	i	i
Cc1ccc(S(=O)(=O)N2CCOCC2)cc1C(=O)N1CCN(c2ncccn2)CC1	nt	nt	nt	nt	i	i	nt
Cc1cc(C)n(-c2nc(SCCN3CCOCC3)c3c4c(sc3n2)CCCC4)n1	nt	nt	nt	nt	2.6	i	i
CC(C)c1[nH]nc2c1C(c1ccccc1)N(c1ccccc1)C2=O (stereo not drawn)	nt	nt	nt	nt	nt	i	nt
Cc1c(Cl)ccc2c(C(N)=O)cc(-c3ccccn3)nc12	i	i	i	i	4.1	i	i
Cc1c(C(=O)N(Cc2ccc(Cl)cc2)C2CCS(=O)(=O)C2)oc2ccccc12 (stereo not drawn)	i	i	i	i	2.3	i	i
CCOc1ccc(N=Cc2ccc([N+](=O)[O-])cc2)c(O)c1	nt	nt	nt	nt	5.9	i	i
COc1ccc(NC(=O)NC[C@@H]2CC[C@@H](Cc3ccc(-c4ccccc4)cc3)O2)cc1	i	i	nt	i	6.4	i	i
